{"source": "paper PMC3831721", "about": "(Indian Journal of Pharmaceutical Sciences, 2013)", "test_system": "Sprague Dawley rats", "assay": "Antiinflammatory activity, carrageenan hind paw edema method", "type": "in vivo", "conditions": "rat, oral, equivalent to 20 mg/kg", "procedure,_shortened": "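Sprague Dawley rats (100-200 g), six per group (3 male, 3 female). Test compound given orally in 1% sodium CMC suspension, equivalent to 20 mg/kg; controls received 1% CMC only. After 30 min, 0.1 ml 1% w/v carrageenan in normal saline injected into the right hind paw plantar surface. Paw volume measured by plethysmometer before dosing and at 0.5, 1, 2, 4 and 6 h. %inhibition = (1−Vt/Vc)×100, using mean relative volume change.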", "data": [{"smiles": "CCc1cccc2c3c([nH]c12)C(CC)(CC(=O)O)OCC3", "note": "(racemic) [EC, (RS)-2-(1,8-Diethyl-4,9-dihydro-3H-pyrano[3,4-b]indol-1-yl) acetic acid]", "values": [{"measurement": "Antiinflammatory activity (6 h) Inhibition of edema (%)", "result": 81.9, "unit": "%"}]}]}
